The source of these data is the EternaBench riboswitch data.

In this data set the test system is MS2 coat protein. The data set can be described thus: apparent Kd, MS2 coat protein; higher = weaker binding; RNA-MaP array; FMN 200 µM where present. In outline:
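On Illumina sequencing-chip clusters, designs were transcribed by stalled E. coli RNA polymerase and titrated with SNAP-549-labelled MS2 coat protein (0.7 or 1.5 nM, doubling to 3 µM), without and then with constant ligand, in 100 mM Tris-HCl pH 7.5, 80 mM KCl, 4 mM MgCl2, BSA, DTT, yeast tRNA and Tween-20. Apparent Kd is the median of filtered per-cluster curve fits to green signal normalised to red-channel RNA signal and control-cluster median Fmax.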

Where [1] appears, read: designed as: OFF switch for flavin mononucleotide, no ligand.
[2] abbreviates: ligand present: flavin mononucleotide, designed as: OFF switch for flavin mononucleotide.
[3] abbreviates: designed as: ON switch for flavin mononucleotide, no ligand.
The mark [4] stands for this setting: ligand present: flavin mononucleotide, designed as: ON switch for flavin mononucleotide.

As usually defined, the apparent Kd is the concentration giving half-maximal binding under the conditions of the assay. For the sequence “UACUUGUCAGGAUAUCUUACAUUUGCAUUAUAGCAACUCUUGGAGAAGGGACAUGAGGAUCACCCAUGUUUGGU”, the “apparent Kd” value under setting [1] is 70.8 nM and the “apparent Kd” value under setting [2] is 317 nM.
As to “UGGUACAUGGGAGGAUAUCCUCAACAUGAGGAUCACCCAUGUAAGAAUUAUAAGCCGAAAGGCAUGGAGAAGGCCCAUGUACCU”, the “apparent Kd” value turned out to be 71.6 nM under setting [3] and 15.3 nM under setting [4].
Taken in the same sequence, the figures for “CUGUCGAUAUCAGGAUAUCGUUUACAUACAUGAGGAUCACCCAUGUUGACAUGGAGCAUAAUUUGCGAGAAGGGAUAACGAUAG” were 23.5 nM and 14.3 nM.
“ACAAAGUGAGGAUAUGCUAUCGUACAUUAUUGUUAUCGUUUGCAGAAGGCACAUGAGGAUCACCCAUGUAAGAA”: the “apparent Kd” value was 29.4 nM under setting [1] and 30.5 nM under setting [2].
Taken in the same sequence, the figures for “CUCCUCCUGGUCAGGAUAUGAGCUUUAUCGGAUAUUCAGAAGGGACAUGAGGAUCACCCAUGUAACGUCGCUGG” were 14.8 nM and 17.2 nM.
“GCAUACAUUCGAGGAUAUCGGUGAACAAAUUAACGAGAAGGCGAUAUAAUUUUUAAACUUAUUGACAUGAGGAUCACCCAUGUA”: the “apparent Kd” value came out at 23.2 nM under setting [3] and 20.8 nM under setting [4].
Consider “CUGCUCCGUGUAGGAUAUCCGGGCAACCAAUCCGGAGAAGGACAUGAGGAUCACCCAUGUAUGUUAUUAUCACGUGAAGCGUCC”, for which the “apparent Kd” value amounted to 23 nM under setting [1] and 25.3 nM under setting [2].
On the same counts, the results for “UUUCUUGGGCAAGGAUAUCCUGUGCGGUUCCGGCUCGUGUCUGUCACAUGAGGAUCACCCAUGUGGGAGAAGGUGCCUGCAGUC” are 6.22 nM and 7.07 nM.
Consider “CAGCUACCCAGUAUGGGUUUUUGUACAGAAGGCCAGGUACAUGAGGAUCACCCAUGUAAAGAUAUGGAGGAUAUGUUAGUGUAU”, for which the “apparent Kd” value reads like this: under setting [3], 29.1 nM; under setting [4], 8.08 nM.
For the sequence “CACGGGUUAGGAUAUGCAUGGUGAAAAGACGCGAUCCUUAGACAUGAGGAUCACCCAUGUAGAAGGAACGCAAU”, the “apparent Kd” value worked out at 18.6 nM under setting [1] and 15.9 nM under setting [2].
In the case of “AUAGAAGACUAGAAGGACCUAGCUGUAUACCGUCGAGGUAUAUAGCUAGGUAGGAUAUGGGACAUGAGGAUCACCCAUGUCUUG”, the “apparent Kd” value by setting is: under setting [3], 8.58 nM; under setting [4], 7.58 nM.
“AAUAGCUGAGGAUAUACAUGAGGAUCACCCAUGUAUUAGUAGGCUGGGAAUAAAUCGUGUAGAAGGCAGGAUGA”: the “apparent Kd” value by setting is: under setting [1], 16 nM; under setting [2], 27.2 nM.
On to “CUAGCUUGCACAGGAUAUAGGCUCGGAGCUUACAUGAGGAUCACCCAUGUAGUGCGAGUGAAGCACUAGAAGGGUGAUGGGUAG”, for which the “apparent Kd” value was found to be 40.4 nM under setting [3] and 22.8 nM under setting [4].
Regarding “UGUGAGAUGAUGUUAGAUAGGAGAACAUGAGGAUCACCCAUGUAGGAUAUUCAAAGACGAAGAUAGAAGAAGGACAUAGGUAUC”, the “apparent Kd” value was 30.3 nM under setting [1] and 78.2 nM under setting [2].
On to “UUGGACGUCGUAGGAUAUGUAGGAUAUUCCUACAUGAGGAUCACCCAUGUUGACAUGGAAGAAGGACAGAAGGAGGAUGUCCAU”, for which the “apparent Kd” value by setting is: under setting [3], 303 nM; under setting [4], 7.18 nM.
As to “UUCGUGUGACAGAAGGGUCUUUCGGGCUGGGAGGCAGGAUAUGUGACAUGAGGAUCACCCAUGUUGGUAUCGUCUGUGUGUACG”, the “apparent Kd” value is, setting by setting: under setting [1], 6.15 nM; under setting [2], 12.8 nM.
Taken in the same sequence, the figures for “CUGUUAUAGAUCCAGAAUUACAACAUGAGGAUCACCCAUGUGCAGGAUAUCGGGUUGAUAGGCGCCGAGAAGGGUAUAGUCACG” were 60.2 nM and 61.6 nM.
On the same counts, the results for “CGUGACUCAGGAUAUCUAUUAUGUCACAUGAGGAUCACCCAUGUCCAGCGAAAGCUGGAGGGAGAAGGGAGUCACG” are 97.9 nM and 34.9 nM.
In the case of “UACCCUUGUGAGAAGGCGCCGCAGAUUUUACGGCGAGGAUAUCACAUGAGGAUCACCCAUGUUCCUGAGCCUACAAGUGUGGGC”, the “apparent Kd” value is, setting by setting: under setting [1], 338 nM; under setting [2], 313 nM.
On the same counts, the results for “ACUAUACGAGGAUAUACUGACGGGCCUCAGGCAUACAUCAGACAUGAGGAUCACCCAUGUAGAAGGCGUAUACU” are 104 nM and 40.6 nM.
Taken in the same sequence, the figures for “GUAACUCAUGUAGGAUAUGCAUGGCGAAGCUACGCAGAAGGACAUGAGGAUCACCCAUGUUCUAGCGUCUGGAUACAGAUGCAA” were 85.7 nM and 327 nM.
On the same counts, the results for “UUAUGUUUUGUAGGAUAUCAUUAGUUAUGUAUUAUAAUUGAAAUUUUGUUAUGAGAAGGACAUUUACAUGAGGAUCACCCAUGU” are 13.9 nM and 9.9 nM.
Consider “UACAUGAGGAUCACCCAUGUUUUGUCGUGUAUGGUAUUUAUCUAGGAUAUCAAUGAAUUUAUUUAUGAGAAGGAGAAUAUUAAU”, for which the “apparent Kd” value is 40 nM under setting [1] and 37.5 nM under setting [2].
Take “UAUUUUAACUAAGGAUAUCUAUAUUAAUUUGAAACAUGAGGAUCACCCAUGUUCAUGGGUUUAUAAGAGAAGGUAGAUGAAUAA”: the “apparent Kd” value turned out to be 48.7 nM under setting [3] and 20.7 nM under setting [4].
Take “ACAGCGAUGGUUAGGAUAUCCACGAGUACUUCGUCGGAGAAGGAACAUGAGGAUCACCCAUGUAGAUCCCAGGG”: the “apparent Kd” value by setting is: under setting [1], 146 nM; under setting [2], 319 nM.
With “CCUCUACAUGAGGAUCACCCAUGUGAGGAUAUCUCGGAAAAGCCACUUAAGGUACUCCAGAGAAGGCACGUGUA”, the “apparent Kd” value runs as follows: under setting [1], 14.6 nM; under setting [2], 23.7 nM.
“UCCUUGUCCUGAGGAUAUCCGCGGUUCCCAAAAGGAGAAGGCAGGACAUGAGGAUCACCCAUGUACCCAGAAAACGUGCAGAGC”: the “apparent Kd” value under setting [1] is 9.39 nM and the “apparent Kd” value under setting [2] turned out to be 33.8 nM.
With “UAGGAGUACGUAGGAUAUGUAGGAUAUUCCUACAUGAGGAUCACCCAUGUAUGCAUGGAAGAAGGACAGAAGGACGUGCUCCUU”, the “apparent Kd” value reads like this: under setting [3], 200 nM; under setting [4], 13.2 nM.
As to “AAUAGUACAGGAUAUACAUGAGGAUCACCCAUGUGAAAAUUAAGUGGCGUACCACAAAGUAGAAGGGUACUGGA”, the “apparent Kd” value by setting is: under setting [1], 22.8 nM; under setting [2], 71.4 nM.
On the same counts, the results for “GCGCACUAAGUGAGGAUAUCGAUUUCUUUAAGGAUCGAGAAGGCACAUGAGGAUCACCCAUGUUUGACGUGCGC” are 16.9 nM and 14.5 nM.
Taken in the same sequence, the figures for “CGUGACUCAGGAUAUCUAUAAUAUCACAUGAGGAUCACCCAUGUCCAGCAAUAGCUGGAGGGAGAAGGGAGUCACG” were 140 nM and 54.9 nM.
On the same counts, the results for “UUCGGCGCAGGAUAUGCGGUUCUGUGUUGAAUCGGCGCGGGACAUGAGGAUCACCCAUGUAGAAGGGUGUUGGG” are 361 nM and 287 nM.
As for “GAACUGAAGCAUAGCUUUAGUCGUACAUGAGGAUCACCCAUGUAGGAUAUGGUAGGCUUAGCUUACUAGAAGGAUAGAGUGAUC”, the “apparent Kd” value by setting is: under setting [1], 140 nM; under setting [2], 66.8 nM.
Take “UUGGCAACGUAGAAGGGUGACAUGAGGAUCACCCAUGUGCCGAUAUUUCUCGAGAUAUGUCGGCCACAGGAUAUACGUGCCAUC”: the “apparent Kd” value runs as follows: under setting [3], 32.3 nM; under setting [4], 57.9 nM.
For the sequence “AAAAAGUCAGGAUAUUCGGAUAGGAAAACGAAAACCUAUCCGAAGAAGGGACAUGAGGAUCACCCAUGUAAAAA”, the “apparent Kd” value amounted to 27.4 nM under setting [1] and 46.5 nM under setting [2].
In the case of “AACCGGGAGAAGCAGGAUAUUGCCUCUUCAACAUGAGGAUCACCCAUGUAAGUAAAUUGACGAUACAAGAAGGGCUGCUCCUUAC”, the “apparent Kd” value by setting is: under setting [3], 118 nM; under setting [4], 38.1 nM.
On the same counts, the results for “CCGGAAACGGGUAGCUGACAUGAGGAUCACCCAUGUGUUACACAGGAUAUGGAUCCUAAUUGGAUCCAGAAGGGUGUCAGCUAC” are 220 nM and 36.5 nM.
Turning to “CCCUCACAUGAGGAUCACCCAUGUCAGGAUAUCUCACAUCAGCCUUAGGCCGAUGUCUAGAGAAGGGACGUAUC”, the “apparent Kd” value runs as follows: under setting [1], 22.7 nM; under setting [2], 30.3 nM.
Take “UAGGACUACGUAGGAUAUUAAAUCAUGUACUACAUGAGGAUCACCCAUGUUAAUUUAACAUCAGCUGAGAAGGACGUGGUAAAU”: the “apparent Kd” value reads like this: under setting [3], 120 nM; under setting [4], 58.5 nM.
Turning to “UAUGUGUCAGGAUAUUGUUAAUUUAGUUGUUUGUAUUAGUUCGAGAAGGGACAUGAGGAUCACCCAUGUUGUUU”, the “apparent Kd” value under setting [1] was determined as 31.9 nM.
Regarding “GAUUCGGGAGGAUAUACAUGAGGAUCACCCAUGUGUUUUUUGUGUGUUUUGUUAUCGUGUAGAAGGUUUGGGUC”, the “apparent Kd” value runs as follows: under setting [1], 117 nM; under setting [2], 172 nM.
In the case of “CCAUGCAUAGCGAUAUGAUCGAGAGAUCAUGUCGCUAAAUUUAGAAGGACAUGAGGAUCACCCAUGUAGGAUAUGGGAGCAUGG”, the “apparent Kd” value runs as follows: under setting [3], 11.7 nM; under setting [4], 8.26 nM.
Regarding “UGAGCAUCAGGAUAUAUGUGGCGACCGUGAGGUCGAAGGUUACAUGAGGAUCACCCAUGUAGAAGGGAUGUUCU”, the “apparent Kd” value runs as follows: under setting [1], 62.6 nM; under setting [2], 203 nM.
On the same counts, the results for “CAGUACUGAGGAUAUACAUGAGGAUCACCCAUGUGUUCCAGCUAGGAAACUAGCAAUUGUAGAAGGCAGUACUG” are 59.2 nM and 428 nM.
Taken in the same sequence, the figures for “AUAAUUUUAUAUAUCAUUUUAAUCAGAAGGCAUAACAUGAGGAUCACCCAUGUAAAUUAAUGUUAUGAGGAUAUGAUUUGGUUA” were 26.1 nM and 147 nM.
As to “GUAUAUCACUCAGGAUAUCUGUAAUUUGUUGAAACAUGAGGAUCACCCAUGUUCAUGAAUUUAUAGGAGAAGGGAGAGAUAUAC”, the “apparent Kd” value under setting [3] came to 4.58 nM and the “apparent Kd” value under setting [4] came to 4.69 nM.
On to “CUGACGUCAGGAUAUCUGAUGUCUAACUUCGGUUAGACAUCAGAGAAGGGACAUGAGGAUCACCCAUGUCAGAG”, for which the “apparent Kd” value was determined as 28.7 nM under setting [1] and 23.1 nM under setting [2].
Taken in the same sequence, the figures for “GCCGAUUAAGUGAGGAUAUACCUAUGGAUACAUAGGUAGAAGGUACAUGAGGAUCACCCAUGUUCCUCAACGGC” were 10.4 nM and 12.7 nM.
